Experimental findings from ChEMBL document CHEMBL3822443, “Looking for new antiplasmodial quinazolines: DMAP-catalyzed synthesis of 4-benzyloxy- and 4-aryloxy-2-trichloromethylquinazolines and their in vitro evaluation toward Plasmodium falciparum” (Eur J Med Chem, 2016) are described below.

Each structure is given as a SMILES string. Some results are limits rather than exact numbers.

A short description of data set [1]: Cytotoxicity against human HepG2 cells measured after 72 hrs by MTT assay. Type of data set: cell-based. A digest of the protocol: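 Cells seeded at 5.10³ per well in complete medium at 37 °C, humidified 6% CO₂, and left 24 h. Compound was added in DMSO (final under 0.5% v/v) over a range of concentrations for 72 h at 37 °C, in triplicate. Wells were checked under the microscope for precipitate. MTT (0.5 mg/mL in FCS-free medium) was added for 2 h, then A570 read with a 630 nm reference. Viability was taken as % of control, CC50 from dose–response, mean of three independent experiments.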
For orientation: Tetrazolium assays rely on reduction of a dye to a coloured formazan, in cell work by metabolically active cells.

Data set [2] can be described thus: Selectivity index, ratio of CC50 for human HepG2 cells to IC50 for chloroquine/purimethamine/proguanil-resistant Plasmodium falciparum K1. Type of data set: functional. A digest of the protocol:
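SI = CC50/IC50 (K1). […] MTT at 0.5 mg/mL was added for 2 h, and absorbance read at 570 nm against 630 nm reference. Viability was taken as % of control, and CC50 is the mean of three independent experiments.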

A short description of data set [3]: Solubility of compound in RPMI1640 culture medium containing 25mM HEPES, 25 mM NaHCO3 and 10% A+ human serum. Type of data set: physicochemical.
In a further data set the test system is Plasmodium falciparum. Kind of data set: Antiplasmodial activity against chloroquine/purimethamine/proguanil-resistant Plasmodium falciparum K1 infected in human A+ erythrocytes assessed as reduction in parasitaemia measured after 72 hrs by SYBR Green I fluorescence-based assay. As to conditions: K1, 72 h. Type of data set: functional, organism-based.

Consider `COc1cccc(Oc2nc(C(Cl)(Cl)Cl)nc3ccccc23)c1`, for which, in data set [1], the half-maximal cytotoxic concentration (CC50) at 72 h stood at 0.5 µM. The “Ratio CC50/IC50” value in data set [2] amounted to 0.3. In addition, in data set [3], the solubility result is “soluble”.
`Clc1ccc(Oc2nc(C(Cl)(Cl)Cl)nc3ccccc23)c(Cl)c1` returned a cytotoxic concentration (CC50) at 72 h in data set [1] of 22.1 µM. For the same compound, the 50% inhibitory concentration (IC50) in the data set on Plasmodium falciparum stood at 1.2 µM. Also, in data set [2], the “Ratio CC50/IC50” value was 18.4. Further, in data set [3], the solubility entry is reported as “soluble”.
On the same counts, the results for `CC(=O)c1ccccc1Oc1nc(C(Cl)(Cl)Cl)nc2ccccc12` are 40 µM, 1.5 µM, 26.7 and “soluble”.
On the same counts, the results for `Cc1cc(Oc2nc(C(Cl)(Cl)Cl)nc3ccccc23)ccc1Cl` are 5.3 µM, 0.9 µM, 5.9 and “soluble”.
On the same counts, the results for `COc1ccc(COc2nc(C(Cl)(Cl)Cl)nc3ccccc23)cc1OC` are 118 µM, 3.9 µM, 30.6 and “soluble”.
Consider `ClC(Cl)(Cl)c1nc(Oc2c(Br)cc(Br)c3cccnc23)c2ccccc2n1`, for which the midpoint of cytotoxicity in data set [1], the CC50 at 72 h, lay at 4.9 µM. For the same compound, the half-inhibitory concentration (IC50) in the data set on Plasmodium falciparum is more than 10 µM. Moreover, in data set [2], the “Ratio CC50/IC50” value was less than 0.5. For the same compound, the solubility entry in data set [3] is given as “soluble”.
On the same counts, the results for `Cc1ccc(COc2nc(C(Cl)(Cl)Cl)nc3ccccc23)cc1` are 50.9 µM, 4 µM, 12.7 and “soluble”.
On the same counts, the results for `ClC(Cl)(Cl)c1nc(Oc2cccc(Br)c2)c2ccccc2n1` are 36.7 µM, 2.3 µM, 16 and “soluble”.
On the same counts, the results for `ClC(Cl)(Cl)c1nc(OCc2cccc(OCc3ccccc3)c2)c2ccccc2n1` are 62.5 µM, 3.8 µM, 16.4 and “soluble”.
Turning to `ClC(Cl)(Cl)c1nc(Oc2ccccc2Br)c2ccccc2n1`, the half-maximal cytotoxic concentration (CC50) at 72 h in data set [1] is 26.2 µM. Besides, in the data set on Plasmodium falciparum, the half-maximal inhibitory concentration (IC50) was 1.9 µM. In data set [2], the “Ratio CC50/IC50” value came out at 13.8. The solubility result in data set [3] is “soluble”.
On the same counts, the results for `Clc1ccc(COc2nc(C(Cl)(Cl)Cl)nc3ccccc23)cc1` are 33.4 µM, 2.5 µM, 13.4 and “soluble”.
In data set [1], `Cc1occc(=O)c1Oc1nc(C(Cl)(Cl)Cl)nc2ccccc12` registered a CC50 at 72 h of 62.7 µM. For the same compound, in the data set with Plasmodium falciparum, the IC50 is more than 10 µM. Also, the “Ratio CC50/IC50” value in data set [2] was less than 6.3. Also, the solubility result in data set [3] was “soluble”.
For `CC(=O)c1ccccc1Oc1nc(C)nc2ccccc12`, the IC50 in the data set with Plasmodium falciparum is more than 15 µM. The solubility entry in data set [3] is “soluble”.
Regarding `N#Cc1ccc(Oc2nc(C(Cl)(Cl)Cl)nc3ccccc23)cc1`, in data set [1], the half-maximal cytotoxic concentration (CC50) at 72 h was more than 8 µM. For the same compound, in the data set with Plasmodium falciparum, the IC50 was determined as 1.6 µM. Moreover, in data set [2], the “Ratio CC50/IC50” value is more than 5. For the same compound, the solubility entry in data set [3] was “Insoluble”.
On the same counts, the results for `FC(F)(F)c1ccc(COc2nc(C(Cl)(Cl)Cl)nc3ccccc23)cc1` are 27.8 µM, 2.8 µM, 9.9 and “soluble”.
On the same counts, the results for `O=[N+]([O-])c1ccc(COc2nc(C(Cl)(Cl)Cl)nc3ccccc23)cc1` are 34.9 µM, 1.8 µM, 19.4 and “soluble”.
`COc1ccc(COc2nc(C(Cl)(Cl)Cl)nc3ccccc23)cc1` had a half-maximal cytotoxic concentration (CC50) at 72 h in data set [1] of 90.3 µM. Further, the IC50 in the data set with Plasmodium falciparum was more than 10 µM. The “Ratio CC50/IC50” value in data set [2] is on record as less than 9. The solubility entry in data set [3] is given as “soluble”.
On the same counts, the results for `O=c1cc(Oc2nc(C(Cl)(Cl)Cl)nc3ccccc23)c2ccccc2o1` are 59 µM, more than 10 µM, less than 5.9 and “soluble”.
On the same counts, the results for `ClC(Cl)(Cl)c1nc(Oc2ccc3ccccc3n2)c2ccccc2n1` are 30.3 µM, more than 10 µM, less than 3 and “soluble”.
On the same counts, the results for `CC(C)c1ccc(COc2nc(C(Cl)(Cl)Cl)nc3ccccc23)cc1` are 33.3 µM, more than 10 µM, less than 3.3 and “soluble”.
With `O=Cc1ccccc1Oc1nc(C(Cl)(Cl)Cl)nc2ccccc12`, the CC50 at 72 h in data set [1] was 75 µM. For the same compound, the IC50 in the data set on Plasmodium falciparum worked out at 10 µM. The “Ratio CC50/IC50” value in data set [2] is 7.5. Moreover, the solubility entry in data set [3] is “soluble”.
On the same counts, the results for `CC(=O)c1cccc(Oc2nc(C(Cl)(Cl)Cl)nc3ccccc23)c1` are 1 µM, 1.7 µM, 0.6 and “soluble”.
On the same counts, the results for `O=[N+]([O-])c1cccc(COc2nc(C(Cl)(Cl)Cl)nc3ccccc23)c1` are 29.9 µM, 2.2 µM, 13.6 and “soluble”.
On the same counts, the results for `C#CC(Oc1nc(C(Cl)(Cl)Cl)nc2ccccc12)c1ccccc1` (configuration not stated) are 24.6 µM, 2.4 µM, 10.2 and “soluble”.
Take `Fc1c(F)c(F)c(Oc2nc(C(Cl)(Cl)Cl)nc3ccccc23)c(F)c1F`: in data set [1], the CC50 at 72 h came out at 43.7 µM. In addition, in the data set with Plasmodium falciparum, the 50% inhibitory concentration (IC50) amounted to 4.4 µM. In data set [2], the “Ratio CC50/IC50” value is reported as 9.9. Besides, the solubility entry in data set [3] is “soluble”.
As for `ClC(Cl)(Cl)c1nc(OCc2ccccc2)c2ccccc2n1`, the CC50 at 72 h in data set [1] came out at 43.8 µM. Further, the IC50 in the data set on Plasmodium falciparum stood at 2 µM. Besides, the “Ratio CC50/IC50” value in data set [2] is on record as 21.9. The solubility entry in data set [3] was “soluble”.
As to `O=[N+]([O-])c1ccccc1COc1nc(C(Cl)(Cl)Cl)nc2ccccc12`, the CC50 at 72 h in data set [1] is more than 10 µM. Also, the half-inhibitory concentration (IC50) in the data set with Plasmodium falciparum turned out to be 2.3 µM. Besides, the “Ratio CC50/IC50” value in data set [2] was more than 4.3. Further, in data set [3], the solubility result is given as “Insoluble”.
Regarding `CC(=O)c1ccc(Oc2nc(C(Cl)(Cl)Cl)nc3ccccc23)cc1`, the CC50 at 72 h in data set [1] came out at 49.5 µM. In addition, the IC50 with Plasmodium falciparum was 2.3 µM. The “Ratio CC50/IC50” value in data set [2] is 21.5. The solubility entry in data set [3] is “soluble”.
On the same counts, the results for `O=[N+]([O-])c1ccc(/C=C/COc2nc(C(Cl)(Cl)Cl)nc3ccccc23)cc1` are 31.2 µM, 2.6 µM, 12 and “soluble”.
In turn, `O=[N+]([O-])c1cc2c(cc1COc1nc(C(Cl)(Cl)Cl)nc3ccccc13)OCO2` yielded a CC50 at 72 h in data set [1] of 28.7 µM. Besides, the IC50 with Plasmodium falciparum worked out at 3.1 µM. Further, in data set [2], the “Ratio CC50/IC50” value is 9.3. Further, the solubility result in data set [3] is reported as “soluble”.
With `ClC(Cl)(Cl)c1nc(Oc2ccc(Br)cc2)c2ccccc2n1`, in data set [1], half-maximal cytotoxicity (CC50 at 72 h) was put at 45 µM. For the same compound, the half-maximal inhibitory concentration (IC50) in the data set on Plasmodium falciparum was 1.8 µM. Also, the “Ratio CC50/IC50” value in data set [2] is recorded as 25. Besides, in data set [3], the solubility result was “soluble”.
On the same counts, the results for `CC(Oc1nc(C(Cl)(Cl)Cl)nc2ccccc12)c1ccc(Cl)cc1` (configuration not stated) are 25.1 µM, 3.5 µM, 7.2 and “soluble”.
On the same counts, the results for `N#CC(Oc1nc(C(Cl)(Cl)Cl)nc2ccccc12)c1ccccc1` (configuration not stated) are 25.7 µM, 1.5 µM, 17.1 and “soluble”.
On the same counts, the results for `CC(Oc1nc(C(Cl)(Cl)Cl)nc2ccccc12)c1ccccc1` (configuration not stated) are 39.9 µM, 3.3 µM, 12.1 and “soluble”.
As for `CC(Oc1nc(C(Cl)(Cl)Cl)nc2ccccc12)c1ccc(Cl)cc1Cl` (configuration not stated), it took 30.2 µM to reach half-maximal cytotoxicity in data set [1] (CC50 at 72 h). Moreover, the IC50 in the data set with Plasmodium falciparum was determined as 4.2 µM. Moreover, the “Ratio CC50/IC50” value in data set [2] is 7.2. Moreover, the solubility result in data set [3] is listed as “soluble”.
As to `COc1cc(C=O)cc([N+](=O)[O-])c1Oc1nc(C(Cl)(Cl)Cl)nc2ccccc12`, in data set [1], the midpoint of cytotoxicity, the CC50 at 72 h, lay at 57 µM. In addition, in the data set with Plasmodium falciparum, the IC50 was more than 10 µM. In addition, the “Ratio CC50/IC50” value in data set [2] is given as less than 5.7. Also, in data set [3], the solubility result was “soluble”.
Regarding `C[C@H]1c2cccc(O)c2C(=O)C2=C(O)[C@]3(O)C(=O)C(C(N)=O)=C(O)[C@@H](N(C)C)[C@@H]3[C@@H](O)[C@@H]21.O` [DOXYCYCLINE], in data set [2], the “Ratio CC50/IC50” value amounted to 3.3.

One may read the CC50 as the concentration at which the toxic effect on the cells reaches its halfway point. One may read the IC50 as the concentration at which inhibition is half-maximal.
